# What was measured:
# Settings in all cases: stereoisomer not certain
# [1] = target: T1, UniProt Q8VFP5
# T1 sequence (whole entry): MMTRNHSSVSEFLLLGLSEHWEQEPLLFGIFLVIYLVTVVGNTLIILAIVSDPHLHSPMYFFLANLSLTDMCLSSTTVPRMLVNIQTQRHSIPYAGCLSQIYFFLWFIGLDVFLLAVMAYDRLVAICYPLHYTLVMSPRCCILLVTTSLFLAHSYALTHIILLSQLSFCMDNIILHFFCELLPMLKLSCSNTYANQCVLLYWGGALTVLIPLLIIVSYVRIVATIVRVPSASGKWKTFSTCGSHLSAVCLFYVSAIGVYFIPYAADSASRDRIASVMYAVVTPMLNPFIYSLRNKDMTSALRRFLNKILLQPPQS
# Summary of the method: (§1)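 Whether a receptor–molecule pair is responsive (active) rests on the original authors' judgment that its measured signal was statistically different from baseline. Pairs without that judgment are non-responsive (inactive). Sources used varied assay methods, commonly transient luciferase assays in mammalian cell lines.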
# [2] = target: T2, UniProt Q8VFZ6
# T2 sequence (whole entry): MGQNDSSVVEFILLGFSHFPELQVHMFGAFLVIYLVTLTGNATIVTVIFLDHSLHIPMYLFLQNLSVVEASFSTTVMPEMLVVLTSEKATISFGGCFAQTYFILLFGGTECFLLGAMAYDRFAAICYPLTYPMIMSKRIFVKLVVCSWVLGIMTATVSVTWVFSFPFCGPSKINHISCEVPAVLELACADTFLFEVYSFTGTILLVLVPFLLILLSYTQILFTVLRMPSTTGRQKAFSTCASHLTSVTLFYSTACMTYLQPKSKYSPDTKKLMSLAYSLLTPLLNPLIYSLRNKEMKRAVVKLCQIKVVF
# Summary of the method: as §1
# [3] = target: T3, UniProt Q8VG01
# T3 sequence (whole entry): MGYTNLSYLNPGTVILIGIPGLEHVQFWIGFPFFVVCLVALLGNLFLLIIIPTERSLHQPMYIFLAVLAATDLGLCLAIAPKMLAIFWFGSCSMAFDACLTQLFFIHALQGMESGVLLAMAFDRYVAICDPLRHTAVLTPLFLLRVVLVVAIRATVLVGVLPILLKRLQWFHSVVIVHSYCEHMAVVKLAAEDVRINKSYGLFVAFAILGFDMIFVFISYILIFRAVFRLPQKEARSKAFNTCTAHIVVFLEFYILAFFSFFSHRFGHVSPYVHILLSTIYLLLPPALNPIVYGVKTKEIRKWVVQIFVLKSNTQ
# Summary of the method: as §1
# [4] = target: T4, UniProt Q8VG22
# T4 sequence (whole entry): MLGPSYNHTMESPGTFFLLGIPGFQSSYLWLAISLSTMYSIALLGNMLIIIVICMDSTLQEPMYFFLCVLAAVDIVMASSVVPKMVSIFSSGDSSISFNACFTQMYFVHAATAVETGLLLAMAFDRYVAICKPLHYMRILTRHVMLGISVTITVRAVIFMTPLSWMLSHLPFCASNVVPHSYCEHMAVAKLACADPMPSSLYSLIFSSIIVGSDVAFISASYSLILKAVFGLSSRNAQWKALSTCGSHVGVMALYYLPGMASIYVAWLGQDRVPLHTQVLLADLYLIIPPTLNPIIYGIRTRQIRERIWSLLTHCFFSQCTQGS
# Summary of the method: as §1
# [5] = target: UniProt Q8VG26
# Chain of UniProt Q8VG26 (Q8VG26 as listed by the source): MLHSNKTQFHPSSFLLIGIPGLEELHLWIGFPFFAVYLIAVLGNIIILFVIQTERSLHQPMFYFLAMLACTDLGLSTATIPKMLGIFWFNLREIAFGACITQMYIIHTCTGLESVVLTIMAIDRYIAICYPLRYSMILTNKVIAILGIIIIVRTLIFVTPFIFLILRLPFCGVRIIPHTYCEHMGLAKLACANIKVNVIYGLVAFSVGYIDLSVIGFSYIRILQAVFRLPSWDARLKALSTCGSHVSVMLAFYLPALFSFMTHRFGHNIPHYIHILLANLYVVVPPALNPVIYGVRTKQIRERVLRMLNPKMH
# Summary of the method: as §1
# [6] = target: UniProt Q8VFQ6
# Chain of UniProt Q8VFQ6 (Q8VFQ6 as listed by the source): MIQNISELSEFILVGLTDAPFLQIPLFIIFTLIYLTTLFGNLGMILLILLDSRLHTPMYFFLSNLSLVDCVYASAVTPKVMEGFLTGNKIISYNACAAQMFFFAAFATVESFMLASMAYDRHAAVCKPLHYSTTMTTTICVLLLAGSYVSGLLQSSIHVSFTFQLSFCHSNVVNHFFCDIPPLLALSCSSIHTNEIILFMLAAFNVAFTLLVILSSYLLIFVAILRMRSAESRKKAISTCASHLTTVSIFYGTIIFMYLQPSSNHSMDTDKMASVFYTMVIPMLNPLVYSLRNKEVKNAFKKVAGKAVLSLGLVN
# Summary of the method: as §1
# 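Further: active if original authors judged signal statistically different from baseline.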
compound,measurement,setting,value
CCCCCCO,odorant receptor agonist call,[1],inactive
same,odorant receptor agonist call,[2],inactive
same,odorant receptor agonist call,[3],inactive
same,odorant receptor agonist call,[4],active
same,odorant receptor agonist call,[5],inactive
CC=CC(=O)C1=C(C)CCCC1(C)C,odorant receptor agonist call,[1],inactive
same,odorant receptor agonist call,[3],inactive
OCC=Cc1ccccc1,odorant receptor agonist call,[1],inactive
same,odorant receptor agonist call,[3],inactive
CCCCCCCCCO,odorant receptor agonist call,[1],inactive
same,odorant receptor agonist call,[2],inactive
same,odorant receptor agonist call,[3],inactive
same,odorant receptor agonist call,[4],inactive
same,odorant receptor agonist call,[5],inactive
CCc1ncc(C)nc1CC,odorant receptor agonist call,[1],inactive
same,odorant receptor agonist call,[3],inactive
O=C(O)CCCCCCCCC(=O)O,odorant receptor agonist call,[1],inactive
same,odorant receptor agonist call,[3],inactive
CC=C(C)C=O,odorant receptor agonist call,[1],inactive
same,odorant receptor agonist call,[3],inactive
OCCc1ccccc1,odorant receptor agonist call,[1],inactive
same,odorant receptor agonist call,[3],inactive
CCOC(=O)CC(C)C,odorant receptor agonist call,[1],inactive
same,odorant receptor agonist call,[3],inactive
C=C(CC)CCCC(C)(C)O,odorant receptor agonist call,[1],inactive
same,odorant receptor agonist call,[3],inactive
COc1nccnc1C,odorant receptor agonist call,[1],inactive
same,odorant receptor agonist call,[3],inactive
CC=Cc1ccc(OC)cc1,odorant receptor agonist call,[1],inactive
same,odorant receptor agonist call,[3],inactive
CC(=O)OC1(C)CCC23CC1C(C)(C)C2CCC3C (stereo unspecified),odorant receptor agonist call,[1],inactive
same,odorant receptor agonist call,[3],inactive
CCCCCCCCO,odorant receptor agonist call,[1],inactive
same,odorant receptor agonist call,[2],active
same,odorant receptor agonist call,[3],inactive
same,odorant receptor agonist call,[4],inactive
same,odorant receptor agonist call,[5],inactive
Cc1ccc(C(C)C)cc1,odorant receptor agonist call,[1],inactive
same,odorant receptor agonist call,[3],inactive
CCCO,odorant receptor agonist call,[1],inactive
same,odorant receptor agonist call,[3],inactive
CCCCCOC(=O)CC,odorant receptor agonist call,[1],inactive
same,odorant receptor agonist call,[3],inactive
CCSCC,odorant receptor agonist call,[1],inactive
same,odorant receptor agonist call,[3],inactive
C=C(C)C1CCC2(C)OC2C1 (stereo unspecified),odorant receptor agonist call,[1],inactive
same,odorant receptor agonist call,[3],inactive
O=C(O)CCCCCBr,odorant receptor agonist call,[1],inactive
same,odorant receptor agonist call,[3],active
CCc1ccc(O)cc1,odorant receptor agonist call,[1],inactive
same,odorant receptor agonist call,[3],inactive
CCCCCCC(C)O (stereo unspecified),odorant receptor agonist call,[1],inactive
same,odorant receptor agonist call,[3],inactive
CCCCCCCCC=CC=O,odorant receptor agonist call,[1],inactive
same,odorant receptor agonist call,[3],inactive
CCCCCC=CCCC=O,odorant receptor agonist call,[1],inactive
same,odorant receptor agonist call,[3],inactive
Cc1ccc(C(C)C)c(O)c1,odorant receptor agonist call,[1],inactive
same,odorant receptor agonist call,[3],inactive
CCC(C)O (stereo unspecified),odorant receptor agonist call,[1],inactive
same,odorant receptor agonist call,[3],inactive
Cc1ccc2c(c1)OCC(=O)CO2,odorant receptor agonist call,[1],inactive
same,odorant receptor agonist call,[3],inactive
OCCCCCCCCCO,odorant receptor agonist call,[1],inactive
same,odorant receptor agonist call,[3],inactive
O=C([O-])CCCCCCC(=O)[O-].[H+].[H+],odorant receptor agonist call,[1],inactive
same,odorant receptor agonist call,[3],inactive
C=CC(=C)CCC=C(C)C,odorant receptor agonist call,[1],inactive
same,odorant receptor agonist call,[3],inactive
C=CC(=C)CCC=C(C)CCC=C(C)C,odorant receptor agonist call,[1],inactive
same,odorant receptor agonist call,[3],inactive
CCCCCC(C)O (stereo unspecified),odorant receptor agonist call,[1],inactive
same,odorant receptor agonist call,[3],inactive
Cc1ccccc1OC(=O)C(C)C,odorant receptor agonist call,[1],inactive
same,odorant receptor agonist call,[3],inactive
CCCC=O,odorant receptor agonist call,[1],inactive
same,odorant receptor agonist call,[3],inactive
Cc1c(C)c(C)c(C=O)c(C)c1C,odorant receptor agonist call,[1],inactive
same,odorant receptor agonist call,[3],inactive
CC1CC=CCCCCCCCCCC(=O)C1 (stereo unspecified),odorant receptor agonist call,[1],inactive
same,odorant receptor agonist call,[3],inactive
Cc1ccc(OC(=O)C(C)C)cc1,odorant receptor agonist call,[1],inactive
same,odorant receptor agonist call,[3],inactive
CC(=O)C1(C)CC2=C(CCCC2(C)C)CC1C (stereo unspecified),odorant receptor agonist call,[1],inactive
same,odorant receptor agonist call,[3],inactive
CC(CC=O)CCCC(C)(C)O (stereo unspecified),odorant receptor agonist call,[1],inactive
same,odorant receptor agonist call,[3],inactive
CCCCCCC(C=O)=Cc1ccccc1,odorant receptor agonist call,[1],inactive
same,odorant receptor agonist call,[3],inactive
CNc1ccccc1C(=O)OC,odorant receptor agonist call,[1],inactive
same,odorant receptor agonist call,[3],inactive
COc1cnccn1,odorant receptor agonist call,[1],inactive
same,odorant receptor agonist call,[3],inactive
CCCCCC(C=O)=Cc1ccccc1,odorant receptor agonist call,[1],inactive
same,odorant receptor agonist call,[3],inactive
C=C1C2CCC(C2)C1(C)C (stereo unspecified),odorant receptor agonist call,[1],inactive
same,odorant receptor agonist call,[3],inactive
CC1(C)CC(=O)CC(=O)C1,odorant receptor agonist call,[1],inactive
same,odorant receptor agonist call,[3],inactive
CCCCCOC(=O)CCC,odorant receptor agonist call,[1],inactive
same,odorant receptor agonist call,[3],inactive
CC(C)=CCCC(C)=CCOC(=O)C(C)C,odorant receptor agonist call,[1],inactive
same,odorant receptor agonist call,[3],inactive
CCCCCCCCCCCO,odorant receptor agonist call,[1],inactive
same,odorant receptor agonist call,[3],inactive
CCCC(C)C(=O)OCC (stereo unspecified),odorant receptor agonist call,[1],inactive
same,odorant receptor agonist call,[3],inactive
CCCCCCCCOC=O,odorant receptor agonist call,[1],inactive
same,odorant receptor agonist call,[3],inactive
CCc1nccnc1CC,odorant receptor agonist call,[1],inactive
same,odorant receptor agonist call,[3],inactive
CC(C)=C1CCC(C)CC1=O (stereo unspecified),odorant receptor agonist call,[1],inactive
same,odorant receptor agonist call,[3],inactive
C=C(C)C1CCC(C)C(O)C1 (stereo unspecified),odorant receptor agonist call,[1],inactive
same,odorant receptor agonist call,[3],inactive
O=C([O-])CCCCCCCC(=O)[O-].[H+].[H+],odorant receptor agonist call,[1],inactive
same,odorant receptor agonist call,[3],inactive
same,odorant receptor agonist call,[5],inactive
CCCCOC(=O)C(C)OC(=O)CCC (stereo unspecified),odorant receptor agonist call,[2],inactive
same,odorant receptor agonist call,[3],inactive
same,odorant receptor agonist call,[4],inactive
CCCCCO,odorant receptor agonist call,[2],inactive
same,odorant receptor agonist call,[3],inactive
same,odorant receptor agonist call,[4],active
CCSSCC,odorant receptor agonist call,[1],inactive
same,odorant receptor agonist call,[3],inactive
CCCC(C)=O,odorant receptor agonist call,[2],inactive
same,odorant receptor agonist call,[3],inactive
same,odorant receptor agonist call,[4],inactive
same,odorant receptor agonist call,[5],inactive
CC1CCC(C(C)C)C(=O)C1 (stereo unspecified),odorant receptor agonist call,[1],inactive
same,odorant receptor agonist call,[3],inactive
CCCCCCCCCC=CC=O,odorant receptor agonist call,[1],inactive
same,odorant receptor agonist call,[3],inactive
CCCCOC(=O)CCC,odorant receptor agonist call,[5],inactive
O=c1ccc2ccccc2o1,odorant receptor agonist call,[6],inactive
same,odorant receptor agonist call,[2],inactive
same,odorant receptor agonist call,[3],inactive
same,odorant receptor agonist call,[4],active
C=CC(=O)CCCCC,odorant receptor agonist call,[1],inactive
same,odorant receptor agonist call,[3],inactive
CCCCCCCOC(=O)C(C)C,odorant receptor agonist call,[1],inactive
same,odorant receptor agonist call,[3],inactive
CC(=O)C=CC1=C(C)CCCC1(C)C,odorant receptor agonist call,[1],inactive
same,odorant receptor agonist call,[3],inactive
CCc1ccccc1O,odorant receptor agonist call,[1],inactive
same,odorant receptor agonist call,[3],inactive
COc1ccccc1,odorant receptor agonist call,[1],inactive
same,odorant receptor agonist call,[3],inactive
CCCCCC(=Cc1ccccc1)C(OC)OC,odorant receptor agonist call,[1],inactive
same,odorant receptor agonist call,[3],inactive
CCCCCCCC(=O)[O-].[H+],odorant receptor agonist call,[2],inactive
same,odorant receptor agonist call,[3],active
same,odorant receptor agonist call,[4],inactive
same,odorant receptor agonist call,[5],inactive
CCCCC=O,odorant receptor agonist call,[1],inactive
same,odorant receptor agonist call,[3],inactive
same,odorant receptor agonist call,[5],inactive
C1CCOCC1,odorant receptor agonist call,[1],inactive
same,odorant receptor agonist call,[3],inactive
O=C(O)C1CCC1,odorant receptor agonist call,[1],inactive
same,odorant receptor agonist call,[3],inactive
c1ccc2ncccc2c1,odorant receptor agonist call,[1],inactive
same,odorant receptor agonist call,[3],inactive
CCCCCCCCCCOC(C)=O,odorant receptor agonist call,[1],inactive
same,odorant receptor agonist call,[3],inactive
